The source of these data is ChEMBL document CHEMBL1828531, “Pyrazol-3-propanoic acid derivatives as novel inhibitors of leukotriene biosynthesis in human neutrophils” (Eur J Med Chem, 2011).

What is called IC50 is the concentration that gives 50% inhibition.

The target of assay [1] is T1, Polyunsaturated fatty acid lipoxygenase ALOX15 (Homo sapiens) (UniProt P16050).
T1 sequence (whole entry): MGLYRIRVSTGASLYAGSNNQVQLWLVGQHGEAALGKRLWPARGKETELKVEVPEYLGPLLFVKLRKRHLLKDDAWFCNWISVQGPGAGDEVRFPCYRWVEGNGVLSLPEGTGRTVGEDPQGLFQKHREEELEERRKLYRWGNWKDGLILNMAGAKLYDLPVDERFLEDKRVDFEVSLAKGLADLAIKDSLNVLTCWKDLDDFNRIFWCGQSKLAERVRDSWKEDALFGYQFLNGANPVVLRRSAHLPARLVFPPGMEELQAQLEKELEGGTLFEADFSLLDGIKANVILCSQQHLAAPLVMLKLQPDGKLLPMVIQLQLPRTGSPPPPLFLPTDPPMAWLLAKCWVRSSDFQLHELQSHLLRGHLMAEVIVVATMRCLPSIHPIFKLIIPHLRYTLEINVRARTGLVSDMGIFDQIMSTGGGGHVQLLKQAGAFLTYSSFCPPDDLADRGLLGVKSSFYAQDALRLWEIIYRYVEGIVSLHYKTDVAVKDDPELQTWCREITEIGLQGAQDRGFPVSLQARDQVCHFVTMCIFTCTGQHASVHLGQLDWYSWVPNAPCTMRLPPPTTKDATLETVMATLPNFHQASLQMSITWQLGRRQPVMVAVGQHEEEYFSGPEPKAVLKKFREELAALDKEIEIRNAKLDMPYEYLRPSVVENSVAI
The experiment in a line: Inhibition of 15-Lipoxygenase-mediated 15-HETE in human neutrophil assessed as residual activity at 30 uM after 15 mins by HPLC analysis. The essentials:
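Freshly isolated human blood neutrophils, 5 × 10^6/mL in PBS pH 7.4 with 1 mg/mL glucose and 1 mM CaCl2, preincubated with compound 15 min at RT. Stimulated with 2.5 µM A23187 plus 20 µM AA for 10 min at 37 °C. Stopped with methanol/HCl, PGB1 internal standard. 12-HETE or 15-HETE measured by HPLC. Residual activity tested at 30 µM.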

In assay [2] the target is T2, Prostaglandin G/H synthase 2 (Homo sapiens) (UniProt P35354).
T2 sequence (whole entry): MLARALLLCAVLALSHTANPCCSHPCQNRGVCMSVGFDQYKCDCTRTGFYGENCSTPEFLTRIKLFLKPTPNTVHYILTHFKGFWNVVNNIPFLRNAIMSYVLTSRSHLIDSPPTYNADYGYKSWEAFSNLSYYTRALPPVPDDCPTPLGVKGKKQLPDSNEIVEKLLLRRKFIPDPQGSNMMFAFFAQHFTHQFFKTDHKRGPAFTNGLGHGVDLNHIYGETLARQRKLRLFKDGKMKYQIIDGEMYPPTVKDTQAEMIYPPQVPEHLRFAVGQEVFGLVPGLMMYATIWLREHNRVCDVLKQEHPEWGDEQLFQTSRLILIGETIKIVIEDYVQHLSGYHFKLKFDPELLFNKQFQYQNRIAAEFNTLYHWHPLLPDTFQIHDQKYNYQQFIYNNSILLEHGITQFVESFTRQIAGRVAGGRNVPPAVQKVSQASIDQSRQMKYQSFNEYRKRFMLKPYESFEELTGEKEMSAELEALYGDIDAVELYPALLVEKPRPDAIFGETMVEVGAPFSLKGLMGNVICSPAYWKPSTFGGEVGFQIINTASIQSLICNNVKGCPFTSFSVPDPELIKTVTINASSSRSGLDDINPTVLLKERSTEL
The experiment in a line: Inhibition of COX2-mediated 6-keto PGF1alpha production in IL1-beta stimulated human A549 cells assessed as residual activity at 10 uM after 10 mins by EIA. The format is cell-based. In a few lines:
(§1)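 A549 cells stimulated with IL-1β (1 ng/ml) 72 h in DMEM with 2% FCS, trypsinized and washed. 10^6 cells/mL PBS with 1 mM CaCl2 preincubated with compound 10 min at 37 °C. 3 µM AA added for 15 min at 37 °C, stopped on ice. 6-keto PGF1α in supernatant measured by EIA.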

The target in assay [3] is T3, Polyunsaturated fatty acid 5-lipoxygenase (Homo sapiens) (UniProt P09917).
T3 sequence (whole entry): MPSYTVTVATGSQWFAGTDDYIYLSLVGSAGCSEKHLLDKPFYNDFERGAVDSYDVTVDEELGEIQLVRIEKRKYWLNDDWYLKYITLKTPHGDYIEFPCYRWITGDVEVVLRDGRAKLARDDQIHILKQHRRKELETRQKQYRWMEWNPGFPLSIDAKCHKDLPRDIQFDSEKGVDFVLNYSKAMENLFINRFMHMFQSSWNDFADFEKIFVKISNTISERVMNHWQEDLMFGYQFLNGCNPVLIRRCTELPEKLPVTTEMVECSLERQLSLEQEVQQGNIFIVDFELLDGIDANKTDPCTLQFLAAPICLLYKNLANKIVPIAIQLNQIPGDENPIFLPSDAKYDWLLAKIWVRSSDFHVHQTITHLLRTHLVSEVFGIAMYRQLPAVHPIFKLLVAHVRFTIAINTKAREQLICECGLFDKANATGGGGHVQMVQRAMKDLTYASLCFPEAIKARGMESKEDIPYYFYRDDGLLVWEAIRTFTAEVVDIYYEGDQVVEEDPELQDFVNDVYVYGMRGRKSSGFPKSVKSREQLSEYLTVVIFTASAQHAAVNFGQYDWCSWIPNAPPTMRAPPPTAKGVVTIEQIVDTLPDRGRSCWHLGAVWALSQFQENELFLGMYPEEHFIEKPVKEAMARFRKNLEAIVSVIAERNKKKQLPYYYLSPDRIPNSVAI
Kind of assay: Inhibition of recombinant human 5-Lipoxygenase expressed in Escherichia coli lysate assessed as residual activity using arachidonic acid as substrate at 10 uM after 10 mins by HPLC analysis. In a few lines:
(§2)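 Human 5-LO expressed at 30 °C in E. coli MV1190 (pT3-5LO); lysate 40,000 g supernatant in PBS pH 7.4 with 1 mM EDTA. Preincubated with compound 10 min at 4 °C, warmed 30 s at 37 °C. Started with 2 mM CaCl2 plus 20 µM AA, 10 min at 37 °C. Methanol stop, HPLC. Residual % versus 0.3% DMSO vehicle, n = 3–5.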

Assay [4] deals with T4, Polyunsaturated fatty acid 5-lipoxygenase (Homo sapiens, UniProt P09917).
T4 sequence (P09917 whole entry): T3 sequence (whole entry)
The experiment in a line: Inhibition of recombinant human 5-Lipoxygenase expressed in Escherichia coli lysate after 10 mins by HPLC analysis. In a few lines:
as §2

In assay [5] the target is Prostaglandin G/H synthase 1 (Homo sapiens, UniProt P23219). The experiment in a line: Inhibition of COX1-mediated 12-HHT production in human platelet after 5 mins by HPLC analysis. The essentials:
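Washed human platelets, 10^8/mL in PBS with 1 mM CaCl2, preincubated with compound 4 min at 4 °C then 1 min at 37 °C. 5 µM AA added for 5 min at 37 °C. Methanol/HCl stop, PGB1 added, 12-HHT by HPLC. Residual activity at 10 µM. IC50 by interpolation from 4–5 concentrations.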

For assay [6], the target named is T5, Prostaglandin G/H synthase 2 (Homo sapiens, UniProt P35354).
T5 sequence (P35354 whole entry): T2 sequence (whole entry)
Kind of assay: Inhibition of COX2-mediated 6-keto PGF1alpha production in IL1-beta stimulated human A549 cells after 10 mins by EIA. It is filed as cell-based. In a few lines:
as §1

Prostaglandin G/H synthase 1, sequence (P23219 whole entry): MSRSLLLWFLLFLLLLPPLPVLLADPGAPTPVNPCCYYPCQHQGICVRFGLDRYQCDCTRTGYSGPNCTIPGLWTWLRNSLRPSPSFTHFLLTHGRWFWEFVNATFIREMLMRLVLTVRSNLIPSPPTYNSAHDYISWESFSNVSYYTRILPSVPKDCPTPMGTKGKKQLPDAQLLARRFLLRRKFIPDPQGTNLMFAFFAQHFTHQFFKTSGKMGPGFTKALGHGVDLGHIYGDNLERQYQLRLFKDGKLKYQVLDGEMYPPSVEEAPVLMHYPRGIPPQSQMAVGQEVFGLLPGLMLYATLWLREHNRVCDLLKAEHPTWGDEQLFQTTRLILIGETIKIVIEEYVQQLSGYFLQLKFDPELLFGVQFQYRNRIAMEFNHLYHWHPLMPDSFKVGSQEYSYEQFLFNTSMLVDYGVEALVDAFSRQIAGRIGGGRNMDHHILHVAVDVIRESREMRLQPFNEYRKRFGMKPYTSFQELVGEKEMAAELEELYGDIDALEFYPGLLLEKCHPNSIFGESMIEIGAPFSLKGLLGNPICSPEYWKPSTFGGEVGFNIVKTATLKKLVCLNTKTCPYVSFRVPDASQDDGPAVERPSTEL

For the molecule `CC(C)(C)c1ccc(CN2CCN(C(=O)CCc3cc(-c4ccc(F)cc4)n(-c4ccc(Cl)nn4)n3)CC2)cc1`, the Activity was determined as 175% in assay [1], 84.2% in assay [2] and 103% in assay [3]. The IC50 in assay [4], in assay [5] and in assay [6] was greater than 10 µM in each case.
`Cc1ccc(-c2cc(CCC(=O)Oc3ccc(C(C)C)cc3)nn2-c2ccc3ccccc3n2)cc1`: the values for the Activity in assay [1], in assay [2] and in assay [3] were 92%, 97% and 86.1%, respectively. Besides, the IC50 in assay [4] is greater than 10 µM; in assay [5], 0.014 µM; in assay [6] it was greater than 10 µM.
For `Cc1ccc(-c2cc(CCC(=O)N3CCN(Cc4ccc(C(C)(C)C)cc4)CC3)nn2-c2ccc3ccccc3n2)cc1`, the Activity came out at 145% in assay [1], 79% in assay [2] and 115% in assay [3]. For the same molecule, the IC50 in assay [4] is greater than 10 µM; in assay [5], 0.041 µM; in assay [6] it was greater than 10 µM.
Take `CCOC(=O)C1CCN(C(=O)CCc2cc(-c3ccc(C)cc3)n(-c3ccccc3)n2)CC1`: the Activity in assay [1] is 196%; in assay [2], 86.3%; in assay [3], 79.5%. For the same molecule, the half-inhibitory concentration (IC50) in assay [4], in assay [5] and in assay [6] was greater than 10 µM throughout.
Regarding `Cc1ccc(-c2cc(CCC(=O)Oc3ccc(C(C)C)cc3)nn2-c2ccc(Cl)nn2)cc1`, the Activity in assay [2] was determined as 99.9%; in assay [3] it was 83.4%. The IC50 in assay [4], in assay [5] and in assay [6] was greater than 10 µM in each case.
Turning to `Cc1ccc(-c2cc(CCC(=O)N3CCN(Cc4ccc(C(C)(C)C)cc4)CC3)nn2-c2ccccc2)cc1`, the Activity in assay [1] was 261%; in assay [2], 97%; in assay [3] it was 62.9%. Besides, the figures for the IC50 in assay [4], in assay [5] and in assay [6] were greater than 10 µM, 2.5 µM and greater than 10 µM, respectively.
Regarding `CCOC(=O)C1CCN(C(=O)CCc2cc(-c3ccc(C(F)(F)F)cc3)n(-c3ccc(Cl)nn3)n2)CC1`, the Activity in assay [1] was 71%; in assay [2], 78.6%; in assay [3] it was 84%. The IC50 in assay [4], in assay [5] and in assay [6] was greater than 10 µM throughout.
For `Cc1ccc(-c2cc(CCC(=O)Oc3ccc(C(C)C)cc3)nn2-c2ccccc2)cc1`, the Activity in assay [1] stood at 124%; in assay [2], 111%; in assay [3], 92.6%. Further, the IC50 was greater than 10 µM in assay [4], 0.3 µM in assay [5] and greater than 10 µM in assay [6].
As for `CCOC(=O)C1CCN(C(=O)CCc2cc(-c3ccc(C)cc3)n(-c3ccc4ccccc4n3)n2)CC1`, the Activity in assay [1] amounted to 149%; in assay [2] it was 66.3%; in assay [3], 55.9%. In addition, the values for the IC50 in assay [4], in assay [5] and in assay [6] were greater than 10 µM, 0.9 µM and greater than 10 µM, respectively.
